System: Fibroblast
Assay: Multiplex assay against human fibroblast
Assay type: toxicity, cell-based
Summary of the method: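 Hoechst33342, BioTracker Green Microtubule Cytoskeleton Dye, MitoTracker Red and Annexin V Alexa Fluor 680 were added to live cells at seeding, and imaging on a CQ1 microscope at 37°C and 5% CO2 followed compound addition. Gating by CellPathfinder machine learning separated cells into Hoechst high-intensity objects or normal cells, then normal cells into healthy, pyknosed or fragmented nuclei, then pyknosed cells into mitotic or apoptotic. Per cents of healthy-nucleus cells are reported for the tubulin, mitochondrial-mass and membrane-permeability phenotypes.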

[1] = 12 h, 1 µM, compound concentration 1 uM, replicate 1
[2] = 12 h, 1 µM, compound concentration 1 uM, replicate 2
[3] = 12 h, 10 µM, compound concentration 10 uM, replicate 1
[4] = 12 h, 10 µM, compound concentration 10 uM, replicate 2
[5] = 24 h, 1 µM, compound concentration 1 uM, replicate 1
[6] = 24 h, 1 µM, compound concentration 1 uM, replicate 2
[7] = 24 h, 10 µM, compound concentration 10 uM, replicate 1
[8] = 24 h, 10 µM, compound concentration 10 uM, replicate 2
[9] = 48 h, 1 µM, compound concentration 1 uM, replicate 1
[10] = 48 h, 1 µM, compound concentration 1 uM, replicate 2
[11] = 48 h, 10 µM, compound concentration 10 uM, replicate 1
[12] = 48 h, 10 µM, compound concentration 10 uM, replicate 2

## CN1CCC[C@@H]1CCO[C@](C)(c1ccccc1)c1ccc(Cl)cc1.O=C(O)/C=C/C(=O)O [CLEMASTINE FUMARATE]
[1]
  Population Apoptotic (%): 61%
  Population Fragmented Nuclei (%): 35%
  Population Healthy Nuclei (%): 39%
  Population Hoechst High Intensity Objects (%): 20%
  Population Membrane Permeable-Phenotype (%): 13%
  Population Mitochondria Different-Phenotype (%): 10%
  Population Mitotic Cells (%): 38%
  Population Normal (%): 79%
  Population Pyknosed Nuclei (%): 24%
  Population Tubulin-Different-Phenotype (%): 37%
  Total Cell Count: 92
[2]
  Population Apoptotic (%): 50%
  Population Fragmented Nuclei (%): 15%
  Population Healthy Nuclei (%): 76%
  Population Hoechst High Intensity Objects (%): 1%
  Population Membrane Permeable-Phenotype (%): 3%
  Population Mitochondria Different-Phenotype (%): 6%
  Population Mitotic Cells (%): 50%
  Population Normal (%): 98%
  Population Pyknosed Nuclei (%): 7%
  Population Tubulin-Different-Phenotype (%): 3%
  Total Cell Count: 78
[3]
  Population Apoptotic (%): 69%
  Population Fragmented Nuclei (%): 26%
  Population Healthy Nuclei (%): 43%
  Population Hoechst High Intensity Objects (%): 10%
  Population Membrane Permeable-Phenotype (%): 11%
  Population Mitochondria Different-Phenotype (%): 49%
  Population Mitotic Cells (%): 30%
  Population Normal (%): 90%
  Population Pyknosed Nuclei (%): 29%
  Population Tubulin-Different-Phenotype (%): 77%
  Total Cell Count: 160
[4]
  Population Apoptotic (%): 85%
  Population Fragmented Nuclei (%): 19%
  Population Healthy Nuclei (%): 41%
  Population Hoechst High Intensity Objects (%): 21%
  Population Membrane Permeable-Phenotype (%): 6%
  Population Mitochondria Different-Phenotype (%): 86%
  Population Mitotic Cells (%): 14%
  Population Normal (%): 78%
  Population Pyknosed Nuclei (%): 38%
  Population Tubulin-Different-Phenotype (%): 40%
  Total Cell Count: 46
[5]
  Population Apoptotic (%): 63%
  Population Fragmented Nuclei (%): 36%
  Population Healthy Nuclei (%): 50%
  Population Hoechst High Intensity Objects (%): 32%
  Population Membrane Permeable-Phenotype (%): 20%
  Population Mitochondria Different-Phenotype (%): 17%
  Population Mitotic Cells (%): 36%
  Population Normal (%): 67%
  Population Pyknosed Nuclei (%): 13%
  Population Tubulin-Different-Phenotype (%): 60%
  Total Cell Count: 118
[6]
  Population Apoptotic (%): 18%
  Population Fragmented Nuclei (%): 14%
  Population Healthy Nuclei (%): 70%
  Population Hoechst High Intensity Objects (%): 0%
  Population Membrane Permeable-Phenotype (%): 5%
  Population Mitochondria Different-Phenotype (%): 13%
  Population Mitotic Cells (%): 81%
  Population Normal (%): 99%
  Population Pyknosed Nuclei (%): 15%
  Population Tubulin-Different-Phenotype (%): 6%
  Total Cell Count: 107
[7]
  Population Apoptotic (%): 78%
  Population Fragmented Nuclei (%): 34%
  Population Healthy Nuclei (%): 48%
  Population Hoechst High Intensity Objects (%): 16%
  Population Membrane Permeable-Phenotype (%): 9%
  Population Mitochondria Different-Phenotype (%): 76%
  Population Mitotic Cells (%): 21%
  Population Normal (%): 83%
  Population Pyknosed Nuclei (%): 17%
  Population Tubulin-Different-Phenotype (%): 85%
  Total Cell Count: 190
[8]
  Population Apoptotic (%): 76%
  Population Fragmented Nuclei (%): 21%
  Population Healthy Nuclei (%): 36%
  Population Hoechst High Intensity Objects (%): 12%
  Population Membrane Permeable-Phenotype (%): 26%
  Population Mitochondria Different-Phenotype (%): 86%
  Population Mitotic Cells (%): 23%
  Population Normal (%): 87%
  Population Pyknosed Nuclei (%): 41%
  Population Tubulin-Different-Phenotype (%): 26%
  Total Cell Count: 47
[9]
  Population Apoptotic (%): 50%
  Population Fragmented Nuclei (%): 46%
  Population Healthy Nuclei (%): 45%
  Population Hoechst High Intensity Objects (%): 27%
  Population Membrane Permeable-Phenotype (%): 24%
  Population Mitochondria Different-Phenotype (%): 2%
  Population Mitotic Cells (%): 50%
  Population Normal (%): 72%
  Population Pyknosed Nuclei (%): 8%
  Population Tubulin-Different-Phenotype (%): 42%
  Total Cell Count: 136
[10]
  Population Apoptotic (%): 0%
  Population Fragmented Nuclei (%): 48%
  Population Healthy Nuclei (%): 51%
  Population Hoechst High Intensity Objects (%): 16%
  Population Membrane Permeable-Phenotype (%): 11%
  Population Mitochondria Different-Phenotype (%): 14%
  Population Mitotic Cells (%): 0%
  Population Normal (%): 83%
  Population Pyknosed Nuclei (%): 0%
  Population Tubulin-Different-Phenotype (%): 50%
  Total Cell Count: 97
[11]
  Population Apoptotic (%): 78%
  Population Fragmented Nuclei (%): 38%
  Population Healthy Nuclei (%): 45%
  Population Hoechst High Intensity Objects (%): 24%
  Population Membrane Permeable-Phenotype (%): 8%
  Population Mitochondria Different-Phenotype (%): 72%
  Population Mitotic Cells (%): 21%
  Population Normal (%): 75%
  Population Pyknosed Nuclei (%): 15%
  Population Tubulin-Different-Phenotype (%): 83%
  Total Cell Count: 197
[12]
  Population Apoptotic (%): 75%
  Population Fragmented Nuclei (%): 47%
  Population Healthy Nuclei (%): 50%
  Population Membrane Permeable-Phenotype (%): 3%
  Population Mitochondria Different-Phenotype (%): 60%
  Population Mitotic Cells (%): 25%
  Population Pyknosed Nuclei (%): 2%
  Population Tubulin-Different-Phenotype (%): 97%
  Total Cell Count: 258

From ChEMBL document CHEMBL4689842, “EUbOPEN Chemogenomics Library wave 1” (2021)
